Columns and labels:
Pyruvate kinase PKM = Pyruvate kinase PKM (Homo sapiens, UniProt P14618); assay: Activation of N-terminal His -tagged human PKM2 expressed in Escherichia coli BL21 using PEP as substrate measured at 30 secs intervals for between 3 and 6 mins by fluorescent pyruvate kinase-lactate dehydrogenase coupled assay
NCI-H1299 = assay: Antiproliferative activity against human H1299 cells after 48 hrs by MTS assay; assay type: functional, cell-based; conditions: NCI-H1299, 48 h
Outline: (§1)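 Cells grown in RPMI 1640 with 9% FBS at 37°C, 5% CO2. 3000-10000 cells/well were left to attach 12 h, then given compound at five concentrations, or DMSO as vehicle control, for 48 h. MTS was added for 3 h at 37°C and absorbance read at 490 nm. IC50 (50% growth inhibition) was taken from triplicate dose-response curves.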

HCT-116 = assay: Antiproliferative activity against human HCT116 cells after 48 hrs by MTS assay; assay type: functional, cell-based; conditions: HCT-116, 48 h; outline: as §1
HeLa = assay: Antiproliferative activity against human HeLa cells after 48 hrs by MTS assay; assay type: functional, cell-based; outline: as §1
PC-3 = assay: Antiproliferative activity against human PC3 cells after 48 hrs by MTS assay; assay type: functional, cell-based; conditions: PC-3, 48 h; outline: as §1
[1] = Antiproliferative activity against HELF after 48 hrs by MTS assay; set-up: species or system Homo sapiens; outline: as §1

Pyruvate kinase PKM, sequence (P14618 whole entry): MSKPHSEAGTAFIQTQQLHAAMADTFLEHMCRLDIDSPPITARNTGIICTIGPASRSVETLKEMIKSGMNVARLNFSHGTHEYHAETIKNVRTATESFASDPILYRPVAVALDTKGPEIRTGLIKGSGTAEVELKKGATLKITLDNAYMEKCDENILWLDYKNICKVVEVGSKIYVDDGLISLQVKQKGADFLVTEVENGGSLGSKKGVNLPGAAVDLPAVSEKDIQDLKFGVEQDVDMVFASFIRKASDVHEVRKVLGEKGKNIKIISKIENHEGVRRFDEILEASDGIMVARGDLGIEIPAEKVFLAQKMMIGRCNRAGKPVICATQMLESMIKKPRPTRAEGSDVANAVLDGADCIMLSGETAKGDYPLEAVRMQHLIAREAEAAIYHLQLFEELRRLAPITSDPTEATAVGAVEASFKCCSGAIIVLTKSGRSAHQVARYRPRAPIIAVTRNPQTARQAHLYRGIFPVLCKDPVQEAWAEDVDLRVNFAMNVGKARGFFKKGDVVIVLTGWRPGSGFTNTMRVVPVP

SMILES	AC50 (Pyruvate kinase PKM)	IC50 (NCI-H1299)	IC50 (HCT-116)	IC50 (HeLa)	IC50 (PC-3)	IC50 [1]
Cc1cc(C)c(S(=O)(=O)Nc2ccc(C3(O)CSC(=S)N3Cc3cccnc3)cc2)c(C)c1 (stereo not given)	> 20 µM	1.75 µM	1.65 µM	0.94 µM	1.33 µM	–
COc1ccc(Cl)cc1S(=O)(=O)Nc1ccc(C2(O)CSC(=S)N2Cc2cccnc2)cc1 (stereo not given)	> 20 µM	1.62 µM	3.69 µM	1.11 µM	4.51 µM	–
O=[N+]([O-])c1ccccc1S(=O)(=O)Nc1ccc(C2(O)CSC(=S)N2Cc2cccnc2)cc1 (stereo not given)	> 20 µM	1.75 µM	2.3 µM	0.61 µM	3.87 µM	–
O=C1CCc2cc(S(=O)(=O)Nc3ccc(C4(O)CSC(=S)N4Cc4cccnc4)cc3)ccc2N1 (stereo not given)	0.74 µM	1.65 µM	1.64 µM	0.71 µM	4.29 µM	–
Cc1ccc(S(=O)(=O)Nc2ccc(C3(O)CSC(=S)N3Cc3cccnc3)cc2)cc1 (stereo not given)	> 20 µM	1.2 µM	2.18 µM	0.44 µM	0.94 µM	–
O=S(=O)(Nc1ccc(C2(O)CSC(=S)N2Cc2cccnc2)cc1)c1ccccc1 (stereo not given)	2.96 µM	1.44 µM	1.7 µM	0.45 µM	0.99 µM	–
O=S(=O)(Nc1ccc(C2(O)CSC(=S)N2Cc2cccnc2)cc1)c1ccc(F)cc1 (stereo not given)	> 20 µM	1.31 µM	3.5 µM	0.57 µM	1.4 µM	–
O=S(=O)(Nc1ccc(C2(O)CSC(=S)N2Cc2cccnc2)cc1)c1ccc2ccccc2c1 (stereo not given)	> 20 µM	0.81 µM	1.65 µM	0.46 µM	1.52 µM	8.05 µM
O=S(=O)(Nc1ccc(C2(O)CSC(=S)N2Cc2ccncc2)cc1)c1ccc2c(c1)OCCO2 (stereo not given)	> 20 µM	0.75 µM	0.66 µM	0.47 µM	0.7 µM	8.31 µM
CS(=O)(=O)c1cccc(-c2ccc(CN3C(=S)SCC3(O)c3ccc(NS(=O)(=O)c4ccc5c(c4)OCCO5)cc3)cn2)c1 (stereo not given)	17.6 µM	1.02 µM	0.92 µM	0.51 µM	1.35 µM	–
Cc1cccc(S(=O)(=O)Nc2ccc(C3(O)CSC(=S)N3Cc3cccnc3)cc2)c1 (stereo not given)	6.25 µM	1.68 µM	1.73 µM	1.14 µM	1.11 µM	–
O=S(=O)(Nc1ccc(C2(O)CSC(=S)N2Cc2cccnc2)cc1)c1c[nH]c2ncccc12 (stereo not given)	1.41 µM	2 µM	1.55 µM	0.76 µM	1.26 µM	–
O=S(=O)(Nc1ccc(C2(O)CSC(=S)N2Cc2ccc3nccn3c2)cc1)c1ccc2c(c1)OCCO2 (stereo not given)	7.07 µM	0.79 µM	0.77 µM	0.45 µM	1.33 µM	4.91 µM
CC(=O)O[C@H]1C(=O)[C@@]2(C)[C@H]([C@H](OC(=O)c3ccccc3)[C@]3(O)C[C@H](OC(=O)[C@H](O)[C@@H](NC(=O)c4ccccc4)c4ccccc4)C(C)=C1C3(C)C)[C@]1(OC(C)=O)CO[C@@H]1C[C@@H]2O [PACLITAXEL]	–	7.83 µM	1.37 µM	–	4.57 µM	–
O=S(=O)(Nc1ccc(C2(O)CSC(=S)N2Cc2cccnc2)cc1)c1cccc2cccnc12 (stereo not given)	0.52 µM	2.43 µM	2.11 µM	0.84 µM	2.35 µM	–
CN(c1ccc(C2(O)CSC(=S)N2Cc2cccnc2)cc1)S(=O)(=O)c1cccc2cccnc12 (stereo not given)	> 20 µM	2.47 µM	2.32 µM	0.93 µM	6.15 µM	–
O=C1COc2ccc(S(=O)(=O)Nc3ccc(C4(O)CSC(=S)N4Cc4cccnc4)cc3)cc2N1 (stereo not given)	> 20 µM	2.12 µM	1.84 µM	0.78 µM	1.95 µM	–
O=S(=O)(Nc1ccc(C2(O)CSC(=S)N2Cc2cccnc2)cc1)c1cccc2ccccc12 (stereo not given)	> 20 µM	1.53 µM	2.61 µM	0.63 µM	1.69 µM	–
O=[N+]([O-])c1ccc(S(=O)(=O)Nc2ccc(C3(O)CSC(=S)N3Cc3cccnc3)cc2)cc1 (stereo not given)	> 20 µM	1.22 µM	2.72 µM	0.26 µM	1.31 µM	–

SMILES	AC50 (Pyruvate kinase PKM)	IC50 (NCI-H1299)	IC50 (HCT-116)	IC50 (HeLa)	IC50 (PC-3)	IC50 [1]
Cc1ccncc1CN1C(=S)SCC1(O)c1ccc(NS(=O)(=O)c2ccc3c(c2)OCCO3)cc1 (stereo not given)	> 20 µM	0.51 µM	0.41 µM	0.34 µM	1.53 µM	7.21 µM
COc1ccc(S(=O)(=O)Nc2ccc(C3(O)CSC(=S)N3Cc3cccnc3)cc2)cc1 (stereo not given)	4.69 µM	0.96 µM	1.75 µM	0.48 µM	1.07 µM	8.63 µM
O=[N+]([O-])c1cccc(-c2ccccc2S(=O)(=O)Nc2ccc(C3(O)CSC(=S)N3Cc3cccnc3)cc2)c1 (stereo not given)	> 20 µM	2.96 µM	3.89 µM	1.4 µM	3.26 µM	–
O=S(=O)(Nc1ccc(C2(O)CSC(=S)N2CCc2cccnc2)cc1)c1ccc2c(c1)OCCO2 (stereo not given)	> 20 µM	1.28 µM	1.04 µM	0.62 µM	2.16 µM	–
O=S(=O)(Nc1ccc(C2(O)CSC(=S)N2Cc2cnc3ccccc3c2)cc1)c1ccc2c(c1)OCCO2 (stereo not given)	1.75 µM	1.81 µM	1.28 µM	0.55 µM	1.28 µM	–
COc1ncccc1CN1C(=S)SCC1(O)c1ccc(NS(=O)(=O)c2ccc3c(c2)OCCO3)cc1 (stereo not given)	> 20 µM	0.83 µM	0.74 µM	0.41 µM	1.13 µM	10.4 µM
O=S(=O)(Nc1ccc(-c2csc(=S)n2Cc2cccnc2)cc1)c1cccc2cccnc12	> 20 µM	> 20 µM	> 20 µM	> 20 µM	> 20 µM	–
O=S(=O)(Nc1ccc(C2(O)CSC(=S)N2Cc2cccnc2)cc1)c1cccc(F)c1 (stereo not given)	> 20 µM	1.14 µM	4.11 µM	0.48 µM	2.19 µM	–
Cc1ccccc1S(=O)(=O)Nc1ccc(C2(O)CSC(=S)N2Cc2cccnc2)cc1 (stereo not given)	1.19 µM	1.63 µM	2.41 µM	0.55 µM	1.58 µM	–
O=S(=O)(Nc1ccc(C2(O)CSC(=S)N2Cc2cccnc2)cc1)c1cccs1 (stereo not given)	1.47 µM	1.23 µM	1.44 µM	0.42 µM	1.25 µM	–
N#Cc1ccc(S(=O)(=O)Nc2ccc(C3(O)CSC(=S)N3Cc3cccnc3)cc2)cc1 (stereo not given)	> 20 µM	1.47 µM	1.8 µM	0.77 µM	4.11 µM	–
O=S(=O)(Nc1ccc(C2(O)CSC(=S)N2Cc2cnccn2)cc1)c1ccc2c(c1)OCCO2 (stereo not given)	2.15 µM	1.72 µM	0.85 µM	0.55 µM	0.92 µM	–
O=c1ccc2cc(S(=O)(=O)Nc3ccc(C4(O)CSC(=S)N4Cc4cccnc4)cc3)ccc2o1 (stereo not given)	> 20 µM	1.65 µM	1.41 µM	0.69 µM	2.4 µM	–
O=S(=O)(Nc1ccc(C2(O)CSC(=S)N2Cc2cccnc2)cc1)c1ccccc1F (stereo not given)	> 20 µM	1.45 µM	1.18 µM	0.55 µM	2.68 µM	–
O=S(=O)(Nc1ccc(C2(O)CSC(=S)N2Cc2cccnc2)cc1)c1ccccc1-c1ccccc1 (stereo not given)	> 20 µM	2.7 µM	6.11 µM	1.1 µM	2.81 µM	–
O=S(=O)(Cc1ccccc1)Nc1ccc(C2(O)CSC(=S)N2Cc2cccnc2)cc1 (stereo not given)	7.24 µM	1.55 µM	3.32 µM	1.26 µM	2.44 µM	–
COc1cccc(S(=O)(=O)Nc2ccc(C3(O)CSC(=S)N3Cc3cccnc3)cc2)c1 (stereo not given)	5.95 µM	0.93 µM	2.62 µM	0.59 µM	0.93 µM	6.9 µM
O=S(=O)(Nc1ccc(C2(O)CSC(=S)N2Cc2cccnc2)cc1)c1ccccc1N1CCOCC1 (stereo not given)	> 20 µM	1.24 µM	3.45 µM	1.33 µM	8.62 µM	–
CS(=O)(=O)Nc1ccc(C2(O)CSC(=S)N2Cc2cccnc2)cc1 (stereo not given)	> 20 µM	1.25 µM	1.56 µM	0.86 µM	2.2 µM	–
